ChEMBL document CHEMBL3600302, “A Ligand-Based Drug Design. Discovery of 4-Trifluoromethyl-7,8-pyranocoumarin as a Selective Inhibitor of Human Cytochrome P450 1A2” (J Med Chem, 2015)

Experiments:
Cytochrome P450 1A1 = target: T1, Cytochrome P450 1A1 (Homo sapiens, UniProt P04798); test: Inhibition of human microsomal CYP1A1-dependent ethoxyresorufin-O-deethylase activity at 10 nM measured over 6 mins by spectrofluorimetric analysis in absence of NADPH regenerating solution; details: 0.1 h, 0.01 µM
T1 sequence (P04798 whole entry): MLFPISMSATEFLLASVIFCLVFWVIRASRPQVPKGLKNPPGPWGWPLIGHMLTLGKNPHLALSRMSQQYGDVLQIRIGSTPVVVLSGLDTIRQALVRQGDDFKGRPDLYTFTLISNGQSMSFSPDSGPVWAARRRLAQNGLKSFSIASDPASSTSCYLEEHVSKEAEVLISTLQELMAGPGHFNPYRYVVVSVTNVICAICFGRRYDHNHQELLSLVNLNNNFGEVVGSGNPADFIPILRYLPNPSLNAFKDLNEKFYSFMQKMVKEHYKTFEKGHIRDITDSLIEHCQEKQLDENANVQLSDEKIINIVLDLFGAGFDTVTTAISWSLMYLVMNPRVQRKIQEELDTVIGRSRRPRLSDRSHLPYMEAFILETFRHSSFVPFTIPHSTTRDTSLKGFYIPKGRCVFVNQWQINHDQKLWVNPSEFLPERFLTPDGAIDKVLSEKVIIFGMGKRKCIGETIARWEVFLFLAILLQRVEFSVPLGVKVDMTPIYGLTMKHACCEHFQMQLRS
How it was run: (§1)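 Microsomal P450 in 0.1 M potassium phosphate pH 7.6 with MgCl2 and 10 nM inhibitor in DMSO, 2 mL final. Preincubated 5 min at 37 °C either with NADPH-regenerating solution, or without it, with NADPH then added at start. Reaction started with ethoxyresorufin (final 5 µM). Resorufin formation followed 6 min at 37 °C.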

Cytochrome P450 1B1 = target: T2, Cytochrome P450 1B1 (Homo sapiens, UniProt Q16678); test: Inhibition of human microsomal CYP1B1-dependent ethoxyresorufin-O-deethylase activity at 10 nM preincubated for 5 mins followed by NADPH regenerating solution and substrate addition measured over 6 mins by spectrofluorimetric analysis; details: 0.1 h, 0.01 µM; how it was run: as §1
T2 sequence (Q16678 whole entry): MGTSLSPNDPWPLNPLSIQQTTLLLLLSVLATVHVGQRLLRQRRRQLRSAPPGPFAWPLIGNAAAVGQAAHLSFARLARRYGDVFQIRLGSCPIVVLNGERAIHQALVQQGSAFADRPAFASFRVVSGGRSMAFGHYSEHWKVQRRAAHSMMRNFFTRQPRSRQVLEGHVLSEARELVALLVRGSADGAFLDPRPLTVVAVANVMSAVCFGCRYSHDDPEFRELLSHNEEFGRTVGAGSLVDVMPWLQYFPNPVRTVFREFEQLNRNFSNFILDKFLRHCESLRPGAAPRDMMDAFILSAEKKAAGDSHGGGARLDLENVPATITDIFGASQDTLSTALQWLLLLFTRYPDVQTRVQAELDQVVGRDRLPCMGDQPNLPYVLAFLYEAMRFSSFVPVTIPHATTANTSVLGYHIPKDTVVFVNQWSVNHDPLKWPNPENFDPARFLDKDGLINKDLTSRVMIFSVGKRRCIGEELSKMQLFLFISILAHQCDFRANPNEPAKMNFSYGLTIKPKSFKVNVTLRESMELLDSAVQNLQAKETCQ

[1] = target: T3, Aryl hydrocarbon receptor (Homo sapiens, UniProt P35869); test: Activation of human AhR expressed in Saccharomyces cerevisiae MYA-3637 assessed as upregulation of […] at >10^-7 M by LacZ reporter assay; type: ADME
T3 sequence (P35869 whole entry): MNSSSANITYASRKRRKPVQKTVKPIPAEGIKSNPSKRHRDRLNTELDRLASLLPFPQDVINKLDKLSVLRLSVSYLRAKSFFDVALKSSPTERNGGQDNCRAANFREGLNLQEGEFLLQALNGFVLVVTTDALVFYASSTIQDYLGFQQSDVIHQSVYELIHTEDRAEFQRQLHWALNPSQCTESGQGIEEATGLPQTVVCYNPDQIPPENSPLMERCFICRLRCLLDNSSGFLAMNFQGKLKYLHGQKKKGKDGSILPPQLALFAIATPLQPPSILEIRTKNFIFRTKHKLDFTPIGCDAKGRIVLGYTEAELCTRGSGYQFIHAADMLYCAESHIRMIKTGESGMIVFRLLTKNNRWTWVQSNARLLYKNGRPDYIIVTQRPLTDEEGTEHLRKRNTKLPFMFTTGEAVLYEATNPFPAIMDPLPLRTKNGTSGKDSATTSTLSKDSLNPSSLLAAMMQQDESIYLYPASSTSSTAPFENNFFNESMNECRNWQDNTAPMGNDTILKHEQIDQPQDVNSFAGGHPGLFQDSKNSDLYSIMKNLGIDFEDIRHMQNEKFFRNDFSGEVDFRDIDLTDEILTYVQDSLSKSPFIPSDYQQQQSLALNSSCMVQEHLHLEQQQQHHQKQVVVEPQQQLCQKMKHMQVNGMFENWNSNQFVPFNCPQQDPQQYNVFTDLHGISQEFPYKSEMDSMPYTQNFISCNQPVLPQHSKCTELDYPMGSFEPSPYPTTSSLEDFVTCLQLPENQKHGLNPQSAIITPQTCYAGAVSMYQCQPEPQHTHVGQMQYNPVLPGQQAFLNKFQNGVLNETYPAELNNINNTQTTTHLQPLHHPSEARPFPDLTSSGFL
How it was run: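 Yeast MYA-3637 carrying integrated human AhR (GAL promoter) and a lacZ reporter, grown on synthetic minimal medium without tryptophan, with galactose as carbon source. Compounds in DMSO were added to overnight culture in quadruplicate. Next day A600 was read, then lysis buffer (0.2% sarcosyl, 1 mM DTT, 0.4 mg/mL ONPG) was added. A405/A600 ratio was taken. βNF 10^-8 M served as positive control. At least three repeats.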

inhibition (INH) (Cytochrome P450 1A1): Not Active | inhibition (INH) (Cytochrome P450 1B1): Not Active | Activity [1]: Active
Structure (SMILES): Cc1cc2c(ccc3c(=O)cc(-c4ccccc4)oc32)o1
